Results: ChEMBL document CHEMBL4425145, “Discovery of New Anti-Schistosomal Hits by Integration of QSAR-Based Virtual Screening and High Content Screening” (J Med Chem, 2016)
Activity calls are given as the source filed them. The rule behind the calls is not given here.

Legend:
Schistosoma mansoni [1] = experiment: Antischistosomal activity against Schistosoma mansoni BH schistosomula assessed as inhibition of parasite motility at 20 uM after 48 hrs by HCS microscopic analysis; type: functional, organism-based
In short: (§1)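 Cercariae vortexed at maximum speed for 5 min to shed tails and transform to schistosomula. Larvae resuspended in Medium 169 at 120 per well and held overnight under 5% CO2 before dosing. Exposed 48 h at 20 μM, vehicle DMSO 0.625%. Automated bright-field HCS imaging; Bayesian phenotype and motility scores adjusted to DMSO control wells on each plate.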

Schistosoma mansoni [2] = experiment: Antischistosomal activity against Schistosoma mansoni BH schistosomula assessed as darkening of schistosomula at 20 uM after 48 hrs by HCS microscopic analysis; type: functional, organism-based; in short: as §1
Schistosoma mansoni [3] = experiment: Antischistosomal activity against adult female Schistosoma mansoni BH assessed as inhibition of parasite motility at 20 to 100 uM after 48 to 72 hrs in presence of 0.01% triton X-100 by colloidal aggregation assay; type: functional, organism-based
In short: (§2)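 Perfused adult worms held singly in complete DMEM at 37 °C, 5% CO2. Incubated with compound at 20 and 100 μM, with or without Triton X-100 (0.01%). HCS motility measured at 48 and 72 h, and activity with detergent compared with activity without it.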

Schistosoma mansoni [4] = experiment: Antischistosomal activity against Schistosoma mansoni BH schistosomula assessed as inhibition of parasite motility after 48 hrs by HCS microscopic analysis; type: functional, organism-based
In short: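 Schistosomula obtained from cercariae by vortex tail shedding (5 min), held overnight in Medium 169 under 5% CO2 at 120 per well. Dosed at 0.31–20 μM against DMSO 0.625% for 48 h. Motility taken by automated bright-field imaging as average object displacement, adjusted to DMSO control wells. EC50 from a four-parameter logistic fit.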

Schistosoma mansoni [5] = experiment: Antischistosomal activity against adult female Schistosoma mansoni BH assessed as inhibition of parasite motility at 20 to 100 uM after 48 to 72 hrs in absence of 0.01% triton X-100 by colloidal aggregation assay; type: functional, organism-based; in short: as §2
Schistosoma mansoni [6] = experiment: Antischistosomal activity against Schistosoma mansoni BH schistosomula assessed as rounding appearance of schistosomula at 20 uM after 48 hrs by HCS microscopic analysis; type: functional, organism-based; in short: as §1
Schistosoma mansoni [7] = experiment: Antischistosomal activity against adult male Schistosoma mansoni BH assessed as inhibition of parasite motility at 20 to 100 uM after 48 to 72 hrs in absence of 0.01% triton X-100 by colloidal aggregation assay; type: functional, organism-based; in short: as §2
Schistosoma mansoni [8] = experiment: Antischistosomal activity against adult male Schistosoma mansoni BH assessed as inhibition of parasite motility at 20 to 100 uM after 48 to 72 hrs in presence of 0.01% triton X-100 by colloidal aggregation assay; type: functional, organism-based; in short: as §2
Schistosoma mansoni [9] = experiment: Antischistosomal activity against adult male Schistosoma mansoni BH assessed as inhibition of parasite motility up to 72 hrs by HCS microscopic analysis; type: functional, organism-based
In short: (§3)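 Adult worms perfused from portal hepatic and mesenteric veins of Swiss mice 42–49 days after percutaneous infection with 150 ± 10 cercariae. Worms held singly in DMEM with 10% FCS and 2 mM L-glutamine overnight at 37 °C, 5% CO2. Exposed to 0.10–100 μM against 0.1% DMSO, imaged at 0, 24, 48 and 72 h. Motility from image-overlap AdjustedRandIndex; EC50 from dose-response curves.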

Papain = target: T1, Papain (Carica papaya, UniProt P00784); experiment: Inhibition of papaya papain using Z-FR-AMC fluorogenic peptide substrate preincubated for 5 mins followed by substrate addition
T1 sequence (P00784 whole entry): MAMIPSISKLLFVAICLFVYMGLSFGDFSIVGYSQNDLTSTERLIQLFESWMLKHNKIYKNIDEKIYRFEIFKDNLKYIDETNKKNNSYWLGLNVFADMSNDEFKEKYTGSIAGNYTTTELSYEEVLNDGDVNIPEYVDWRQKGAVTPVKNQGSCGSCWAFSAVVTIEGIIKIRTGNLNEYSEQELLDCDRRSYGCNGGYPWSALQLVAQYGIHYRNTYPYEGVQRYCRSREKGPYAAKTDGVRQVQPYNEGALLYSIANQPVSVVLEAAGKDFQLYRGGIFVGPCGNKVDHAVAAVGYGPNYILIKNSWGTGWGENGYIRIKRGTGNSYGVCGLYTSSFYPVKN
In short: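 Papain (5 μg/mL) in 100 mM sodium acetate, pH 3.5, at 37 °C. Pre-incubated 5 min with compound at 20 and 100 μM, then reaction started with 50 μM Z-FR-AMC fluorogenic substrate. E-64 used as positive control.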

Schistosoma mansoni [10] = experiment: Antischistosomal activity against Schistosoma mansoni BH schistosomula assessed as morphological changes at 20 uM after 48 hrs by HCS microscopic analysis; type: functional, organism-based; in short: as §1
Schistosoma mansoni [11] = experiment: Antischistosomal activity against Schistosoma mansoni BH schistosomula assessed as multiple vacuole appearance at 20 uM after 48 hrs by HCS microscopic analysis; type: functional, organism-based; in short: as §1
Schistosoma mansoni [12] = experiment: Antischistosomal activity against adult female Schistosoma mansoni BH assessed as inhibition of parasite motility up to 72 hrs by HCS microscopic analysis; type: functional, organism-based; in short: as §3
[13] = Cytotoxicity against human WSS1 cells assessed as reduction in cell viability after 48 hrs by resazurin assay; type: cell-based
In short: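 Human kidney WSS-1 epithelial cells grown in DMEM (4.5 g/L glucose, 10% FBS, gentamicin) and seeded at 5×10^4 cells/mL. Dosed 20 h later at 0.2–400 μM for 48 h at 37 °C, 5% CO2. Resazurin (final 0.01 mg/mL) added 4 h before the end; resorufin fluorescence read at ex 560/em 590 nm. Viability taken relative to DMSO (0.2–0.8%); CC50 from a four-parameter logistic fit.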

Schistosoma mansoni [14] = experiment: Antischistosomal activity against adult male Schistosoma mansoni BH assessed as inhibition of parasite motility after 72 hrs by HCS microscopic analysis; type: functional, organism-based
In short: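 Adult worms perfused from portal hepatic and mesenteric veins of Swiss mice 42–49 days after percutaneous infection with 150 ± 10 cercariae; males placed singly in wells in DMEM with 10% fetal calf serum, 2 mM L-glutamine, penicillin and streptomycin; held overnight at 37 °C, 5% CO2. Exposed to 0.10–100 μM, DMSO 0.1% control. Image-based motility (overlap index) read at 72 h; EC50 from dose-response.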

[15] = target: T2, Thioredoxin glutathione reductase (Schistosoma mansoni, UniProt Q962Y6); experiment: Inhibition of Schistosoma mansoni TGR
T2 sequence (Q962Y6 whole entry): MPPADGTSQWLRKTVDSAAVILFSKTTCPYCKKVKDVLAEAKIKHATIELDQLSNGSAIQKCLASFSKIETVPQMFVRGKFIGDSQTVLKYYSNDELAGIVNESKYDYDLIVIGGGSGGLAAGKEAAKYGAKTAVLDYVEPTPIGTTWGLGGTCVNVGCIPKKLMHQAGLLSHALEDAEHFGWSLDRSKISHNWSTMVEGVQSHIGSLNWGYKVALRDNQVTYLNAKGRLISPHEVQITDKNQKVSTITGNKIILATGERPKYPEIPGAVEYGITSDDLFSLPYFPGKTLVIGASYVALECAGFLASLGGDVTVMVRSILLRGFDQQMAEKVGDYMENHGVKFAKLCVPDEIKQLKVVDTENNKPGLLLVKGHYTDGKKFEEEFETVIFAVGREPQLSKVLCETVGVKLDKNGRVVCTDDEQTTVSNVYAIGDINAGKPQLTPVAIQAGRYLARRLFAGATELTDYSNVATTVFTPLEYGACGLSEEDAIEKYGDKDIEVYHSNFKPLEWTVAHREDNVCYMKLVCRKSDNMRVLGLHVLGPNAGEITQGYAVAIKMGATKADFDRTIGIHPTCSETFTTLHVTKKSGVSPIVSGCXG

O=S(=O)(Cc1ccccc1)c1nc2ccccc2s1
motility inhibition activity call (Schistosoma mansoni [1]): Active
Activity (Schistosoma mansoni [2]): Active
inhibition (Schistosoma mansoni [3]): Active
EC50 (Schistosoma mansoni [4]): 2.62 µM
inhibition (Schistosoma mansoni [5]): Active
Activity (Schistosoma mansoni [6]): Active
inhibition (Schistosoma mansoni [7]): Active
inhibition (Schistosoma mansoni [8]): Active
EC50 (Schistosoma mansoni [9]): 21.1 µM
IC50 (Papain): > 100 µM
Activity (Schistosoma mansoni [10]): Active
Activity (Schistosoma mansoni [11]): Active
EC50 (Schistosoma mansoni [12]): 4.91 µM
CC50 [13]: 28.5 µM

O=C1CC(Sc2nnc[nH]2)C(=O)N1c1ccc(I)cc1 (stereo not drawn)
motility inhibition activity call (Schistosoma mansoni [1]): Active
EC50 (Schistosoma mansoni [4]): > 20 µM
EC50 (Schistosoma mansoni [9]): 10.2 µM
IC50 (Papain): > 100 µM
Activity (Schistosoma mansoni [10]): Active
EC50 (Schistosoma mansoni [12]): 17.9 µM
CC50 [13]: 133 µM

O=C(C1CCCCC1)N1CC(=O)N2CCc3ccccc3C2C1 (stereo not drawn) [PRAZIQUANTEL]
EC50 (Schistosoma mansoni [14]): 0.22 µM
EC50 (Schistosoma mansoni [4]): 1.9 µM
EC50 (Schistosoma mansoni [12]): 0.64 µM
CC50 [13]: > 400 µM

Cc1noc(/C=C/c2ccccn2)c1[N+](=O)[O-]
motility inhibition activity call (Schistosoma mansoni [1]): Active
Activity (Schistosoma mansoni [2]): Active
inhibition (Schistosoma mansoni [3]): Active
EC50 (Schistosoma mansoni [4]): 3.23 µM
inhibition (Schistosoma mansoni [5]): Active
Activity (Schistosoma mansoni [6]): Active
inhibition (Schistosoma mansoni [7]): Active
inhibition (Schistosoma mansoni [8]): Active
EC50 (Schistosoma mansoni [9]): 6.43 µM
IC50 (Papain): > 100 µM
Activity (Schistosoma mansoni [10]): Active
Activity (Schistosoma mansoni [11]): Active
EC50 (Schistosoma mansoni [12]): 5.68 µM
CC50 [13]: 16.4 µM

CC(=O)c1ccc(NCCC(=O)c2cccs2)cc1
motility inhibition activity call (Schistosoma mansoni [1]): Active
EC50 (Schistosoma mansoni [4]): > 20 µM
Activity (Schistosoma mansoni [10]): Active

O=C(CSc1ccccn1)Nc1nonc1[N+](=O)[O-]
IC50 [15]: 7.08 µM

COc1ccc(/C=C/[N+](=O)[O-])cc1OC
motility inhibition activity call (Schistosoma mansoni [1]): Active
inhibition (Schistosoma mansoni [3]): Active
EC50 (Schistosoma mansoni [4]): > 20 µM
inhibition (Schistosoma mansoni [5]): Active
inhibition (Schistosoma mansoni [7]): Active
inhibition (Schistosoma mansoni [8]): Active
EC50 (Schistosoma mansoni [9]): 29.8 µM
IC50 (Papain): > 100 µM
Activity (Schistosoma mansoni [10]): Active
EC50 (Schistosoma mansoni [12]): 5.77 µM
CC50 [13]: 17.5 µM

COc1ccc(C(=O)c2no[n+]([O-])c2C(=O)c2ccc(OC)cc2)cc1
IC50 [15]: 0.1 µM

N#Cc1cn(-c2ccccc2)nc1-c1ccco1
motility inhibition activity call (Schistosoma mansoni [1]): Active
EC50 (Schistosoma mansoni [4]): > 20 µM
Activity (Schistosoma mansoni [10]): Active
